# Experiments:
# pUL15C [1] = target: T1, pUL15C (Human herpesvirus 1, UniProt P04295); test: Dual-probe fluorescence assay of pUL15C nuclease activity; type: biochemical
# pUL15C [2] = target: T1, pUL15C; test: Differential scanning fluorimetry; type: binding; details: wild-type pUL15C, DSF
# How it was run: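 Binding read by thermal shift: test compound added from a 1 mM DMSO stock to 1.6 µM pUL15C in 20 mM HEPES (pH 7.5), 10 mM MgCl₂, 100 mM NaCl and SYPRO Orange (1:2000). Heated 30 to 80 °C in 0.2 °C steps. Fluorescence was read at ex 483 / em 568 nm, ΔTm was derived from melt curves, and runs were in duplicate.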
# pUL15C [3] = target: T1, pUL15C; test: Yonetani-Theorell analysis of pUL15C nuclease inhibition; type: biochemical; details: compound 21 0-0.4 μM, raltegravir 0-2.0 μM, substrate 250 nM
# pUL15C [4] = target: T1, pUL15C; test: Michaelis-Menten kinetic analysis with the dual-probe fluorescence assay; type: biochemical, herpes simplex virus
# HSV-1 = details: at noncytotoxic concentrations; cited from earlier work
# Lys700Ala pUL15C = Lys700Ala pUL15C (Human herpesvirus 1, UniProt P04295, K700A); test: Differential scanning fluorimetry; type: binding, herpes simplex virus; details: DSF, 20 μM β-thujaplicinol
# pUL15C [5] = target: T1, pUL15C; test: pUL15C nuclease activity on supercoiled plasmid, agarose gel electrophoresis; type: biochemical, herpes simplex virus
# HSV-2 = details: at noncytotoxic concentrations; cited from earlier work
# DNase I = DNase I (Bos taurus, UniProt P00639); test: DNase I cleavage of substrate 21D/33D; type: biochemical; details: 1 mM Mn2+, 20 μM compound
# Sequence of DNase I (P00639 23-282): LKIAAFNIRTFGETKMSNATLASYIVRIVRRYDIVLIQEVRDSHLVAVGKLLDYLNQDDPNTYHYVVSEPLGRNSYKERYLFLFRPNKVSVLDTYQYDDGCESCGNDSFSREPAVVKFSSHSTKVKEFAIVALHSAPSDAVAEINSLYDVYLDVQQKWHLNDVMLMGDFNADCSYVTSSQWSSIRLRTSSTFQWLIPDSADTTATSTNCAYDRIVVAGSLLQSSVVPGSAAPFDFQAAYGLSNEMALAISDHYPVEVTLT
Molecule,decrease of the Tm of pUL15C (destabilizing effect) (pUL15C [2]),IC50 (pUL15C [1]),replication of wild-type and ACV-resistant HSV-1 (HSV-1),replication of wild-type and ACV-resistant HSV-2 (HSV-2),other results
Cc1nnc(C(=O)NC(C)(C)c2nc(C(=O)NCc3ccc(F)cc3)c(O)c(=O)n2C)o1 [raltegravir],–,390 ± 50 nM,–,–,binding-site overlap of compound 21 and raltegravir (Yonetani-Theorell plot) (pUL15C [3]): mutually exclusive; Ki (pUL15C [4]): 1000 ± 100 nM; mode of pUL15C inhibition (pUL15C [4]; Lineweaver-Burke plot): noncompetitively inhibits
CC(C)c1ccc(O)c(=O)c(O)c1 [β-thujaplicinol],–,–,suppress replication,suppress replication,increase of Tm of the Lys700Ala mutant (Lys700Ala pUL15C): 4.30 °C; IC50 (pUL15C [5]): 2000 nM; inhibition of DNase I cleavage of substrate 21D/33D (DNase I): insensitive to inhibition
manicol,–,–,suppress replication,suppress replication,–

# More lines, main results first:
decrease of the Tm of pUL15C (destabilizing effect) (pUL15C [2]),IC50 (pUL15C [1]),Molecule,replication of wild-type and ACV-resistant HSV-1 (HSV-1),replication of wild-type and ACV-resistant HSV-2 (HSV-2),other results
~0.5 °C,–,CCN1C[C@H](C)n2c(c(O)c3c(=O)n(Cc4ccc(F)c(Cl)c4)nc(C(=O)NC)c32)C1=O [MK2048],–,–,"IC50 (pUL15C [1]; read-out: IC50, pUL15C nuclease activity, dual-probe fluorescence assay, 0.3 μM pUL15C, 250 nM DNA duplex, 1 mM MnCl2, 37 °C, triplicate): > 10000 nM"
–,1100 ± 90 nM,C[C@@H]1CCO[C@H]2Cn3cc(C(=O)NCc4ccc(F)cc4F)c(=O)c(O)c3C(=O)N12 [dolutegravir],–,–,–
~0.5 °C,> 10000 nM,COc1cc2c(cc1Cc1cccc(Cl)c1F)c(=O)c(C(=O)O)cn2[C@H](CO)C(C)C [elvitegravir],–,–,–
